In ChEMBL document CHEMBL3808334, “Synthesis and in vitro evaluation of novel triazine analogues as anticancer agents and their interaction studies with bovine serum albumin” (Eur J Med Chem, 2016):

Experiments:
MDA-MB-231 [1] = experiment: Growth inhibition of human MDA-MB-231 cells assessed as cell growth at 10^-4 M incubated for 48 hrs by sulforhodamine B assay; format: functional; conditions: MDA-MB-231, 48 h, read-out: Activity
U-251 = experiment: Growth inhibition of human U251 cells incubated for 48 hrs by sulforhodamine B assay; format: functional; conditions: U-251, 48 h
How it was run: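 Cells were plated at 5,000–40,000 per well according to doubling time and preincubated 24 h at 37 °C in 5% CO2; time-zero plates were then TCA-fixed. Five concentrations (10-fold or ½-log dilutions, DMSO stock) were incubated 48 h. Cells were TCA-fixed, stained with 0.4% SRB and read at 515 nm. GI50 was taken where [(Ti−Tz)/(C−Tz)]×100 = 50.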

[2] = Growth inhibition of human SKOV3 cells assessed as cell growth at 10^-8 M incubated for 48 hrs by sulforhodamine B assay; format: functional; conditions: SK-OV-3, 48 h, read-out: Activity
ACHN = experiment: Growth inhibition of human ACHN cells assessed as cell growth at 10^-8 M incubated for 48 hrs by sulforhodamine B assay; format: functional; conditions: read-out: Activity
How it was run: (§1)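 Five-dose assay: five concentrations from 10-fold or ½-log serial dilutions. Cells are plated at 5,000–40,000 per well according to doubling time, grown 24 h, then exposed 48 h at 37 °C, 5% CO₂. Fixed with cold 50% TCA (final addition) for 60 min at 4 °C and stained with 0.4% SRB in 1% acetic acid. Bound dye is solubilized in 10 mM Tris base and read at 515 nm. GI₅₀ is where [(Ti−Tz)/(C−Tz)]×100 = 50, with a time-zero plate as Tz.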

A549 = experiment: Growth inhibition of human A549/ATCC cells assessed as cell growth at 10^-7 M incubated for 48 hrs by sulforhodamine B assay; format: functional; conditions: A549, 48 h, read-out: Activity; how it was run: as §1
NCI-H322M [3] = experiment: Growth inhibition of human NCI-H322M cells assessed as cell growth at 10^-7 M incubated for 48 hrs by sulforhodamine B assay; format: functional; conditions: read-out: Activity
NCI-H23 = experiment: Growth inhibition of human NCI-H23 cells assessed as cell growth at 10^-4 M incubated for 48 hrs by sulforhodamine B assay; format: functional; conditions: NCI-H23, 48 h, read-out: Activity
[4] = Growth inhibition of human SF295 cells assessed as cell growth at 10^-4 M incubated for 48 hrs by sulforhodamine B assay; format: functional; conditions: SF-295, 48 h, read-out: Activity
A498 = experiment: Growth inhibition of human A498 cells assessed as cell growth at 10 uM incubated for 48 hrs by sulforhodamine B assay; format: functional; conditions: A498, 48 h, read-out: Activity
How it was run: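 One-dose screen at 10 µM final. Cells are plated at 5,000–40,000 per well according to doubling time and preincubated 24 h at 37 °C, 5% CO₂. Compound (DMSO stock diluted in medium with 50 µg/ml gentamicin) is then added for 48 h. Growth percent is read by sulforhodamine B staining, absorbance at 515 nm.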

T47D = experiment: Growth inhibition of human T47D cells assessed as cell growth at 10^-7 M incubated for 48 hrs by sulforhodamine B assay; format: functional; conditions: read-out: Activity
CCRF-CEM = experiment: Growth inhibition of human CCRF-CEM cells assessed as cell growth at 10^-6 M incubated for 48 hrs by sulforhodamine B assay; format: functional; conditions: read-out: Activity
How it was run: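 Leukemia line in the five-dose format: five concentrations from 10-fold or ½-log serial dilutions. Plated at 5,000–40,000 cells per well, preincubated 24 h, then compound added for 48 h at 37 °C, 5% CO₂. Sulforhodamine B absorbance read at 515 nm. Growth is computed against time-zero (Tz) and control (C) readings; GI₅₀ is where [(Ti−Tz)/(C−Tz)]×100 = 50.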

[5] = Growth inhibition of human MOLT4 cells assessed as cell growth at 10^-6 M incubated for 48 hrs by sulforhodamine B assay; format: functional; conditions: MOLT-4, 48 h, read-out: Activity
[6] = Growth inhibition of human HOP92 cells assessed as cell growth at 10^-6 M incubated for 48 hrs by sulforhodamine B assay; format: functional; conditions: HOP-92, 48 h, read-out: Activity
[7] = Growth inhibition of human HCC2998 cells assessed as cell growth at 10^-6 M incubated for 48 hrs by sulforhodamine B assay; format: functional; conditions: HCC 2998, 48 h, read-out: Activity
How it was run: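 Cells seeded at 5,000–40,000/well according to doubling time and preincubated 24 h at 37 °C, 5% CO2. Time-zero plates were TCA-fixed. DMSO concentrate was diluted in medium with 50 µg/ml gentamicin to give five concentrations (10-fold or ½ log steps), then exposed 48 h. Cells were TCA-fixed, stained with 0.4% SRB and read at 515 nm. Percent growth was taken against time-zero and control; GI50, TGI and LC50 derived.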

NCI-H322M [8] = experiment: Growth inhibition of human NCI-H322M cells assessed as cell growth at 10^-8 M incubated for 48 hrs by sulforhodamine B assay; format: functional; conditions: read-out: Activity
MDA-MB-231 [9] = experiment: Growth inhibition of human MDA-MB-231 cells assessed as cell growth at 10^-6 M incubated for 48 hrs by sulforhodamine B assay; format: functional; conditions: MDA-MB-231, 48 h, read-out: Activity
[10] = Growth inhibition of human HL-60(TB) cells assessed as cell growth at 10^-5 M incubated for 48 hrs by sulforhodamine B assay; format: functional; conditions: HL-60, 48 h, read-out: Activity
How it was run: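 Cells plated at 5,000–40,000/well according to doubling time and preincubated 24 h at 37 °C, 5% CO₂, with time-zero plates TCA-fixed. Drugs were kept as DMSO concentrates at 400× the top concentration and diluted in medium with 50 µg/ml gentamicin. Five 10-fold or ½-log dilutions were run for 48 h, followed by SRB staining and A515. Percent growth = (Ti−Tz)/(C−Tz)×100, or (Ti−Tz)/Tz×100 when Ti<Tz.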

KM12 = experiment: Growth inhibition of human KM12 cells assessed as cell growth at 10^-5 M incubated for 48 hrs by sulforhodamine B assay; format: functional; conditions: KM12, 48 h, read-out: Activity
EKVX = experiment: Growth inhibition of human EKVX cells assessed as cell growth at 10 uM incubated for 48 hrs by sulforhodamine B assay; format: functional; conditions: read-out: Activity
How it was run: (§2)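 Primary screen at one dose (10 µM) across 60 human cancer cell lines. Readout was growth percent relative to untreated control and time-zero.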

[11] = Growth inhibition of human HCT15 cells assessed as cell growth at 10 uM incubated for 48 hrs by sulforhodamine B assay; format: functional; conditions: HCT-15, 48 h, read-out: Activity; how it was run: as §2
Albumin = Albumin (Bos taurus, UniProt P02769); experiment: Binding affinity to bovine serum albumin assessed as binding constant in emission spectra by Benesie-Hildebrand plot analysis; format: ADME; conditions: cattle, isolated protein
Sequence of Albumin (P02769 whole entry): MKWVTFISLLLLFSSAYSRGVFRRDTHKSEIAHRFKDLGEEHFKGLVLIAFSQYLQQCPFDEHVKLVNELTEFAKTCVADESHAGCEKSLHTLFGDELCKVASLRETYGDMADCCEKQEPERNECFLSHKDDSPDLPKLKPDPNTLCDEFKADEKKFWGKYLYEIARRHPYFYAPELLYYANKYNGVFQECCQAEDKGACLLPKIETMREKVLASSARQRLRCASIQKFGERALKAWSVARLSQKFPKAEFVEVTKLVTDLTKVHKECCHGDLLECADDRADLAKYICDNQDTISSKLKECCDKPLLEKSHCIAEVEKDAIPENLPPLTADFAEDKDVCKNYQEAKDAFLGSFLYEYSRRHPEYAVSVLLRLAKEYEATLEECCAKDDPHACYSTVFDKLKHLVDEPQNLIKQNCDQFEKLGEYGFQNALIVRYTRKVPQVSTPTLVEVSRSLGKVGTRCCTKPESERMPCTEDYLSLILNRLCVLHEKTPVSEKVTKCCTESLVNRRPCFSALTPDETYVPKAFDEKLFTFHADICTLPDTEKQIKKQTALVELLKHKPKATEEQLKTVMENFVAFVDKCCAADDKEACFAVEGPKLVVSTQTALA
How it was run: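 BSA, 10 µM, in 0.1 M phosphate buffer pH 7.4, titrated with compound (0–20 µM per the figure; diluted from 10⁻³ mol L⁻¹ DMSO stocks). Run at 300 K in a 1 cm quartz cell. UV spectra taken 200–800 nm after 5 min equilibration; fluorescence excited at 280 nm, emission 351 nm, slit 10 nm. K is the intercept/slope ratio of a linear fit of 1/(A₀−A) or 1/(F₀−F) vs 1/[compound].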

[12] = read-out: LC50 (the source's name)
[13] = read-out: pLC50 (the source's name) (converted)

SMILES	growth at 100 µM (MDA-MB-231 [1]) [%]	GI50 (U-251; read-out: GI50) [nM]	TGI (U-251; read-out: TGI) [nM]	GI50 (U-251; read-out: pGI50 (converted)) [nM]	TGI (U-251; read-out: pTGI (converted)) [nM]	growth at 0.01 µM [2] [%]	growth at 0.01 µM (ACHN) [%]	growth at 0.1 µM (A549) [%]	growth at 0.1 µM (NCI-H322M [3]) [%]	growth at 100 µM (NCI-H23) [%]	growth at 100 µM [4] [%]	growth at 10 µM (A498) [%]	growth at 0.1 µM (T47D) [%]	growth at 1 µM (CCRF-CEM) [%]	growth at 1 µM [5] [%]	growth at 1 µM [6] [%]	growth at 1 µM [7] [%]	growth at 0.01 µM (NCI-H322M [8]) [%]	growth at 1 µM (MDA-MB-231 [9]) [%]	growth at 10 µM [10] [%]	further results
Clc1ccc(-c2nc(Nc3ccc(-c4nc5ccccc5[nH]4)cc3)nc(N3CCOCC3)n2)cc1	-22	215	442	214	447	101	95	99	94	-27	-10	-81.5	92	-19	-29	68	15	96	-55	-71	growth at 10 µM (KM12): -81%; growth at 10 µM (EKVX): -91.3%; growth at 10 µM [11]: -92.6%; K (Albumin): 4.2 ×10⁷ /M
c1ccc2[nH]c(-c3ccc(Nc4nc(N5CCCCC5)nc(N5CCOCC5)n4)cc3)nc2c1	-16	2180	10000	2190	10000	97	101	96	97	-26	-56	-28.6	94	100	97	95	105	90	92	-31	CC50 (U-251; [12]): 76800 nM; CC50 (U-251; [13]): 77600 nM; growth at 10 µM (KM12): -2%; growth at 10 µM (EKVX): 27.7%; growth at 10 µM [11]: -33.9%; K (Albumin): 5.7 ×10⁴ /M
c1ccc(-c2nc(Nc3ccc(-c4nc5ccccc5[nH]4)cc3)nc(N3CCOCC3)n2)cc1	-60	535	1760	537	1780	95	96	97	101	-51	-71	-83.4	109	32	65	70	93	95	63	-44	CC50 (U-251; [12]): 4890 nM; CC50 (U-251; [13]): 4900 nM; growth at 10 µM (KM12): -84%; growth at 10 µM (EKVX): -66.9%; growth at 10 µM [11]: -68.9%; K (Albumin): 3.2 ×10⁴ /M
Fc1ccc(-c2nc(Nc3ccc(-c4nc5ccccc5[nH]4)cc3)nc(N3CCOCC3)n2)cc1	-33	2040	13600	2040	13500	99	100	100	102	-15	-35	-32.1	93	92	87	90	94	101	73	-27	CC50 (U-251; [12]): > 100000 nM; CC50 (U-251; [13]): > 100000 nM; growth at 10 µM (KM12): -28%; growth at 10 µM (EKVX): 7.91%; growth at 10 µM [11]: -62.2%; K (Albumin): 7.9 ×10⁴ /M
